{"source": "paper PMC4832308", "about": "(Cancer, 2015)", "key": {"[1]": {"tested_on": "patients with advanced solid tumors or multiple myeloma", "experiment": "phase 1 dose escalation: preliminary efficacy", "type": "in vivo, human", "summary_of_the_method": "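Single dose on day −1, then oral daily dosing after a ≥6-h fast in 28-day cycles until progression. Tumors were imaged by CT or MRI. Response was scored by RECIST 1.1, international uniform criteria for myeloma, or revised high-grade glioma criteria. Evaluable patients were eligible, completed ≥1 cycle, and had baseline plus ≥1 postbaseline assessment. Disease control rate was given with a 90% confidence interval.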"}, "pS6RP [2]": {"tested_on": "pS6RP", "experiment": "blood biomarker analysis by flow cytometry and PK/PD modeling", "type": "in vivo, human", "conditions": "for EC50: Homo sapiens, read-out: EC50 for pS6RP inhibition", "summary_of_the_method": "(§1)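 Sodium-heparin patient whole blood, taken predose and 1.5–5 h postdose: 1 h at 37°C, 15-min anti-IgD plus LPS stimulation, lyse/fix, methanol overnight at −80°C, then CD3/CD14/CD20 and phospho-staining and flow cytometry. Bead-calibrated MFI reported as ERF. Baseline-relative change vs plasma drug (chiral LC-MS) was fitted by a direct inhibitory NONMEM model for EC50: p4EBP1 in T cells, pS6RP in B cells and monocytes.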"}, "p4EBP1 [3]": {"tested_on": "p4EBP1", "experiment": "immuno‐histochemical staining of tumor biopsies", "type": "in vivo, human", "conditions": "HCC sample after treatment initiation", "summary_of_the_method": "(§2)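 Optional pretreatment and on-treatment (days 15–22) tumor biopsies from 2 patients in the 30-mg/d cohort (HCC and salivary gland tumor). Paraffin-embedded sections were immunostained per antibody (pS6RP, p4EBP1, pAKT, Ki-67) or TUNEL-labelled, then scored by quantitative image analysis.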"}, "pAKT [4]": {"tested_on": "pAKT", "experiment": "immuno‐histochemical staining of tumor biopsies", "type": "in vivo, human", "conditions": "pre‐ vs on‐treatment (days 15‐22), HCC and salivary gland tumor, 30‐mg/d cohort", "summary_of_the_method": "as §2"}, "PC3 prostate cancer": {"tested_on": "PC3 prostate cancer", "conditions": "cited from earlier work"}, "p4EBP1 [5]": {"tested_on": "p4EBP1", "experiment": "blood biomarker analysis by flow cytometry and PK/PD modeling", "type": "in vivo, human", "summary_of_the_method": "as §1"}, "pS6RP [6]": {"tested_on": "pS6RP", "experiment": "immuno‐histochemical staining of tumor biopsies", "type": "in vivo, human", "conditions": "pre‐ vs on‐treatment (days 15‐22), HCC and salivary gland tumor, 30‐mg/d cohort", "summary_of_the_method": "as §2"}, "TUNEL‐positive cells": {"tested_on": "TUNEL‐positive cells", "experiment": "TUNEL staining of tumor biopsies", "type": "in vivo, human", "conditions": "HCC and salivary gland tumor samples after treatment", "summary_of_the_method": "as §2"}, "[7]": {"tested_on": "solid tumor lines, including breast, glioma, hepatocellular carcinoma (HCC), and non–small cell lung cancer", "conditions": "cited from earlier work"}, "[8]": {"experiment": "urine pharmacokinetics in patients", "conditions": "human, in vivo"}, "[9]": {"tested_on": "non‐Hodgkin lymphoma cell lines", "conditions": "cited from earlier work"}, "pAKT [10]": {"tested_on": "pAKT", "experiment": "blood biomarker analysis by flow cytometry and PK/PD modeling", "type": "in vivo, human", "conditions": "for EC50: Homo sapiens, read-out: EC50 for pAKT inhibition"}, "[11]": {"conditions": "30‐, 45‐, and 60‐mg dose levels, 3 hours on treatment"}}, "note": "Several values for one entry are separate records, joined by “and”; a condition that tells them apart may be missing. Equal entries are not always repeated. Where two headings read alike, the source gives them in different places."}
{"smiles": "CO[C@H]1CC[C@H](N2C(=O)CNc3ncc(-c4ccc(C(C)(C)O)nc4)nc32)CC1", "note": "[CC‐223]", "values": [{"measurement": "complete response", "setting": "[1]; 20 patients evaluable for efficacy", "value": "No patient had a complete response"}, {"measurement": "patients with stable disease", "setting": "[1]; across ≥15 mg/d cohorts", "value": 8, "unit": "patients"}, {"measurement": "patients with progressive disease", "setting": "[1]; best response", "value": 12, "unit": "patients"}, {"measurement": "duration of partial response / disease control", "setting": "[1]; breast cancer patient with PR, 30‐mg/d cohort", "value": 220, "unit": "days"}, {"measurement": "disease control duration", "setting": "[1]; breast cancer patient with SD", "value": 168, "unit": "days"}, {"measurement": "partial response rate", "setting": "[1]; breast cancer patient, 30‐mg/d cohort", "value": 3.6, "unit": "%"}, {"measurement": "patients with reduction in target lesions", "setting": "[1]; in addition to the PR", "value": 5, "unit": "patients"}, {"measurement": "patients with SD >100 days", "setting": "[1]; in vivo", "value": 5, "unit": "patients"}, {"measurement": "patients with disease control durations of >100 days", "setting": "[1]; in vivo", "value": "Six"}, {"measurement": "best overall response rate per investigator", "setting": "[1]; safety population", "value": 3.6, "unit": "%"}, {"measurement": "disease control rate", "setting": "[1]; safety population", "value": "32% and 32.1%"}, {"measurement": "stable disease rate", "setting": "[1]; safety population", "value": 29, "unit": "%"}, {"measurement": "pS6RP inhibition in blood cells", "setting": "pS6RP [2]; [11]", "value": "> 70", "unit": "%"}, {"measurement": "EC50", "setting": "pS6RP [2]; B-cell", "value": 0.0203, "unit": "µg/mL"}, {"measurement": "EC50", "setting": "pS6RP [2]; Monocyte", "value": 0.174, "unit": "µg/mL"}, {"measurement": "p4EBP1 in tumor biopsy", "setting": "p4EBP1 [3]", "value": "inhibition"}, {"measurement": "pAKT staining in tumor biopsies", "setting": "pAKT [4]", "value": "Significant inhibition"}, {"measurement": "single‐agent activity in xenograft model", "setting": "PC3 prostate cancer", "value": "single‐agent activity"}, {"measurement": "p4EBP1 inhibition in blood cells", "setting": "p4EBP1 [5]; [11]", "value": "> 40", "unit": "%"}, {"measurement": "EC50", "setting": "p4EBP1 [5]; Homo sapiens, T-cell, read-out: EC50 for p4EBP1 inhibition", "value": 0.113, "unit": "µg/mL"}, {"measurement": "pS6RP staining in tumor biopsies", "setting": "pS6RP [6]", "value": "Significant inhibition"}, {"measurement": "TUNEL‐positive cells in tumor biopsies", "setting": "TUNEL‐positive cells", "value": "increase"}, {"measurement": "activity against solid tumor lines", "setting": "[7]", "value": "active"}, {"measurement": "fraction excreted unchanged in urine", "setting": "[8]", "value": "< 0.2", "unit": "%"}, {"measurement": "renal clearance", "setting": "[8]", "value": "negligible"}, {"measurement": "activity against non‐Hodgkin lymphoma cell lines", "setting": "[9]", "value": "active"}, {"measurement": "pAKT inhibition in blood cells", "setting": "pAKT [10]; [11]", "value": "> 48", "unit": "%"}, {"measurement": "EC50", "setting": "pAKT [10]; B-cell", "value": 0.0504, "unit": "µg/mL"}, {"measurement": "EC50", "setting": "pAKT [10]; Monocyte", "value": 0.085, "unit": "µg/mL"}]}
